Assay [1] relates to Neutrophil. In words: Anti-inflammatory activity in human neutrophils assessed as inhibition of fMLP/CB-induced elastase release pre-incubated for 5 mins before fMLP/CB stimulation using MeO-Suc-Ala-Ala-Pro-Val-pnitroanilide as substrate. The format is functional, cell-based. The method, boiled down: (§1)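 Neutrophils were isolated by dextran sedimentation, Ficoll Hypaque centrifugation and hypotonic lysis of erythrocytes, then held in Ca2+-free HBSS pH 7.4 at 4 °C. Cells at 6 × 10^5/mL with 100 μM substrate were equilibrated 2 min at 37 °C and given compound or 0.1% DMSO vehicle for 5 min. They were activated with 100 nM fMLP plus 0.5 μg/mL cytochalasin B, and A405 was monitored continuously. Release is expressed as percent of the drug-free activated control. Mean ± SD.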

Assay [2] relates to Neutrophil. In words: Anti-inflammatory activity in human neutrophils assessed as inhibition of fMLP/CB-induced superoxide anion generation by measuring superoxide dismutase SOD-inhibitable ferricytochrome c reduction at 10 ug/ml incubated for 5 mins before fMLP/CB stimulation for 3 mins by spectrophotometry. Format: functional. The method, boiled down: (§2)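 Same neutrophil preparation. Cells at 6 × 10^5/mL with 0.5 mg/mL ferricytochrome c and 1 mM Ca2+ were equilibrated 2 min at 37 °C and given compound or 0.1% DMSO for 5 min. Cytochalasin B (1 μg/mL) was added, then 100 nM fMLP. A550 was monitored continuously with stirring. Superoxide was calculated from the difference with versus without SOD (100 U/mL) using ε = 21.1/mM/10 mm. IC50 values are mean ± SD, n = 3.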

Assay [3] relates to Neutrophil. In words: Anti-inflammatory activity in human neutrophils assessed as inhibition of fMLP/CB-induced superoxide anion generation by measuring superoxide dismutase SOD-inhibitable ferricytochrome c reduction incubated for 5 mins before fMLP/CB stimulation for 3 mins by spectrophotometry. The format is functional, cell-based. The method, boiled down:
as §2

Assay [4] concerns Neutrophil. In words: Anti-inflammatory activity in human neutrophils assessed as inhibition of fMLP/CB-induced elastase release at 10 ug/ml pre-incubated for 5 mins before fMLP/CB stimulation using MeO-Suc-Ala-Ala-Pro-Val-pnitroanilide as substrate. The format is functional. The method, boiled down:
as §1

The source of these data is ChEMBL document CHEMBL4184133, “Chemical Constituents and Anti-inflammatory Principles from the Fruits of Forsythia suspensa” (J Nat Prod, 2017).

In brackets after ≈: the same amount, converted by molar mass.

As usually defined, the IC50 is the point on the concentration scale where inhibition reaches its midpoint. What is called inhibition is how much of the control response was suppressed.

In the case of `C=C1CC[C@H]2[C@@](C)(CO)CCC[C@]2(C)[C@H]1CC/C(C)=C\C(=O)O`, the IC50 in the assay with Neutrophil [1] is above 10 µg/mL; in the assay on Neutrophil [3], 2.5 µg/mL (≈ 7.8 µM). Besides, in the assay on Neutrophil [2], the inhibition at 10 µg/mL was above 50%.
In the case of `C=C(C)[C@@H]1CC[C@]2(C(=O)O)CC[C@]3(C)C(CCC4[C@@]5(C)C[C@@H](O)[C@H](O)C(C)(C)C5CC[C@]43C)C12` (stereo partly drawn), the inhibition at 10 µg/mL in the assay on Neutrophil [4] and in the assay with Neutrophil [2] was above 50% each time. For the same compound, the IC50 was determined as 1.9 µg/mL (≈ 4.02 µM) with Neutrophil [1] and 0.8 µg/mL (≈ 1.69 µM) with Neutrophil [3]. The inhibition result in the assay on Neutrophil [1] and with Neutrophil [3] was “Dose-dependent effect” each time.
As to `C[C@H]1[C@H](C)CC[C@]2(C(=O)O)CC[C@]3(C)C(=CC[C@@H]4[C@@]5(C)CC[C@H](O)C(C)(C)[C@@H]5CC[C@]43C)[C@H]12` [URSOLIC ACID], the inhibition at 10 µg/mL with Neutrophil [4] and in the assay with Neutrophil [2] was above 50% throughout. In addition, the IC50 with Neutrophil [1] stood at 0.8 µg/mL (≈ 1.75 µM); with Neutrophil [3], 0.6 µg/mL (≈ 1.31 µM). Besides, the inhibition entry with Neutrophil [1] and in the assay with Neutrophil [3] was “Dose-dependent effect” throughout.
On to `C=C1CC[C@H]2C(C)(C)C(=O)CC[C@]2(C)[C@H]1CC/C(C)=C/C(=O)O`, for which the IC50 in the assay on Neutrophil [1] and in the assay with Neutrophil [3] was above 10 µg/mL throughout.
Consider `O=C(Cc1ccc(O)cc1)OC[C@H]1CC[C@@H]2C(C(=O)O)=CO[C@@H](O[C@@H]3O[C@H](CO)[C@@H](O)[C@H](O)[C@H]3O)[C@H]12`, for which the IC50 in the assay on Neutrophil [1] and in the assay with Neutrophil [3] was above 10 µg/mL in each case.
For `C/C(=C\C(=O)O)CC[C@H]1C(CO)=CC[C@H]2[C@@](C)(CO)CCC[C@]12C`, the IC50 in the assay on Neutrophil [1] is above 10 µg/mL; in the assay with Neutrophil [3] it was 8.3 µg/mL (≈ 24.7 µM). The inhibition at 10 µg/mL in the assay on Neutrophil [2] was above 50%.
As to `O=C1C=CC2(O)CC(=O)OC2C1` (stereo not drawn), the IC50 in the assay on Neutrophil [1] and with Neutrophil [3] was above 10 µg/mL each time.
Take `CC1=C(CC/C(C)=C/C(=O)O)[C@@]2(C)CCC[C@@](C)(CO)[C@@H]2CC1=O`: the IC50 with Neutrophil [1] and in the assay with Neutrophil [3] was above 10 µg/mL throughout.
For `COc1cc([C@H]2OC[C@H]3[C@@H]2CO[C@H]3c2ccc(OC)c(OC)c2)ccc1O` [PHILLYGENIN], the results for the IC50 in the assay on Neutrophil [1] and in the assay with Neutrophil [3] were above 10 µg/mL and 6.4 µg/mL (≈ 17.2 µM), respectively. Besides, the inhibition at 10 µg/mL in the assay with Neutrophil [2] is above 50%. Besides, in the assay with Neutrophil [3], the inhibition result was “Dose-dependent effect”.
Consider `C=C1CC[C@H]2[C@@](C)(COC=O)CCC[C@]2(C)[C@H]1CC/C(C)=C\C(=O)O`, for which the IC50 in the assay with Neutrophil [1] and in the assay with Neutrophil [3] was above 10 µg/mL in each case.
In the case of `CC(=O)OC1CC[C@]2(C)[C@H]3CC[C@@H]4[C@@H]([C@]5(C)CCC(=O)O5)CC[C@@]4(C)[C@]3(C)CC[C@H]2C1(C)C` (stereo partly drawn), the IC50 with Neutrophil [1] and in the assay with Neutrophil [3] was above 10 µg/mL each time.
Regarding `COc1ccc([C@H]2OC[C@@H]3C(=O)OC[C@@H]32)cc1OC`, the IC50 in the assay on Neutrophil [1] is above 10 µg/mL. In addition, in the assay with Neutrophil [2], the inhibition at 10 µg/mL was above 50%. In addition, in the assay with Neutrophil [3], the IC50 was 5.6 µg/mL (≈ 21.2 µM) and the inhibition entry was “Dose-dependent effect”.
As to `CNC(=O)c1cc(Oc2ccc(NC(=O)Nc3ccc(Cl)c(C(F)(F)F)c3)cc2)ccn1` [SORAFENIB], the IC50 with Neutrophil [1] came to 0.9 µg/mL (≈ 1.94 µM); in the assay with Neutrophil [3], 1.5 µg/mL (≈ 3.23 µM).
In the case of `COC(C)(C)/C=C/C[C@](C)(O)[C@H]1CC[C@]2(C)C1CC[C@@H]1[C@@]3(C)CC[C@H](OC(C)=O)C(C)(C)[C@@H]3CC[C@]12C` (stereo partly drawn), the IC50 in the assay on Neutrophil [1] and with Neutrophil [3] was above 10 µg/mL throughout.
As for `C=C1CC[C@H]2[C@](C)(CO)CCC[C@]2(C)[C@H]1CC/C(C)=C/C(=O)O`, the IC50 in the assay with Neutrophil [1] and in the assay on Neutrophil [3] was above 10 µg/mL each time.
Turning to `CC(=O)O[C@H]1CC[C@]2(C)[C@H]3CCC4[C@@H]([C@]5(C)CC[C@@H](O)C(C)(C)O5)CC[C@@]4(C)[C@]3(C)CC[C@H]2C1(C)C` (stereo partly drawn), the IC50 with Neutrophil [1] and in the assay on Neutrophil [3] was above 10 µg/mL in each case.
Consider `COc1cc([C@H]2OC[C@H]3[C@@H]2CO[C@H]3c2ccc(O)c(OC)c2)ccc1O` [PINORESINOL], for which the IC50 with Neutrophil [1] was above 10 µg/mL. In addition, the inhibition at 10 µg/mL in the assay with Neutrophil [2] is above 50%. In the assay on Neutrophil [3], the IC50 is 3.4 µg/mL (≈ 9.49 µM) and the inhibition result is “Dose-dependent effect”.
As for `C=C1CCC2[C@@](C)(CO)CCC[C@]2(C)[C@H]1CC/C(C)=C/C(=O)O` (stereo partly drawn), the IC50 in the assay on Neutrophil [1] is above 10 µg/mL. Moreover, the inhibition at 10 µg/mL in the assay with Neutrophil [2] was above 50%. In the assay on Neutrophil [3], the IC50 amounted to 7.4 µg/mL (≈ 23.1 µM) and the inhibition result is “Dose-dependent effect”.
Take `CC(=O)O[C@H]1CC[C@]2(C)[C@H]3CC=C4[C@@H]5CC(C)(C)CC[C@]5(C(=O)O)CC[C@@]4(C)[C@]3(C)CC[C@H]2C1(C)C` [ACETYL OLEANOLIC ACID]: the IC50 in the assay on Neutrophil [1] and in the assay on Neutrophil [3] was above 10 µg/mL throughout.
As to `COc1cc(C[C@H]2COC(=O)[C@@H]2Cc2ccc(O)c(OC)c2)ccc1O` [MATAIRESINOL], the inhibition at 10 µg/mL in the assay with Neutrophil [4] and with Neutrophil [2] was above 50% each time. Moreover, the IC50 was found to be 7.3 µg/mL (≈ 20.4 µM) with Neutrophil [1] and 4.3 µg/mL (≈ 12 µM) in the assay with Neutrophil [3]. Moreover, the inhibition entry with Neutrophil [1] and in the assay on Neutrophil [3] was “Dose-dependent effect” throughout.
As to `C/C(=C\C(=O)O)CC[C@@]1(C)[C@H](C)CC[C@]2(C)C(C(=O)O)=CCC[C@H]12`, the IC50 with Neutrophil [1] and in the assay on Neutrophil [3] was above 10 µg/mL throughout.
On to `COc1cc([C@H]2OC[C@H]3[C@@H]2CO[C@@H]3c2ccc(O)c(OC)c2)ccc1O`, for which the IC50 with Neutrophil [1] is above 10 µg/mL. Further, the inhibition at 10 µg/mL in the assay with Neutrophil [2] is above 50%. In the assay on Neutrophil [3], the IC50 was found to be 1.3 µg/mL (≈ 3.63 µM) and the inhibition entry is “Dose-dependent effect”.
`CC(=O)O[C@H]1CC[C@]2(C)[C@H]3CCC4[C@@H]([C@@](C)(O)CCC=C(C)C)CC[C@@]4(C)[C@]3(C)CC[C@H]2C1(C)C` (stereo partly drawn): the IC50 with Neutrophil [1] and in the assay with Neutrophil [3] was above 10 µg/mL in each case.
Regarding `COC1CC[C@@](C)([C@H]2CC[C@]3(C)[C@@H]2CC[C@@H]2[C@@]4(C)CCC(OC(C)=O)C(C)(C)[C@@H]4CC[C@]23C)O1` (stereo partly drawn), the IC50 with Neutrophil [1] and in the assay with Neutrophil [3] was above 10 µg/mL in each case.
Take `C[C@@H]1O[C@@H](OC[C@H]2O[C@@H](OCCc3ccc(O)c(O)c3)[C@H](O)[C@@H](O)[C@@H]2OC(=O)/C=C/c2ccc(O)c(O)c2)[C@H](O)[C@H](O)[C@H]1O` [FORSYTHIASIDE]: the IC50 with Neutrophil [1] is above 10 µg/mL; in the assay with Neutrophil [3] it was 1.4 µg/mL (≈ 2.24 µM). Moreover, in the assay with Neutrophil [2], the inhibition at 10 µg/mL was above 50%. For the same compound, the inhibition entry in the assay with Neutrophil [3] is “Dose-dependent effect”.
Consider `C=C1CC[C@@H]2[C@](C)(CCC[C@@]2(C)C(=O)O)[C@H]1CC/C(C)=C\C(=O)O`, for which the IC50 in the assay on Neutrophil [1] and in the assay with Neutrophil [3] was above 10 µg/mL each time.
